Results as given in ChEMBL document CHEMBL4020703, “Epigallocatechin-3-gallate inhibits bacterial virulence and invasion of host cells” (Bioorg Med Chem, 2017).
Active and inactive are the calls of the source. No cut-off for these calls is given here.

How the values were obtained:
[1] = tested on: Salmonella enterica subsp. enterica serovar Typhimurium; assay: Inhibition of SPI-1 T3SS in Salmonella typhimurium assessed as reduction in SPI-1 T3SS substrates by measuring SopB protein level at 5 to 100 uM after 4 hrs by Coomassie staining based SDS-PAGE method
How it was run: (§1)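 Overnight S. Typhimurium cultures were diluted 1:30 into LB (10 g/L NaCl) and grown 4 h with or without compound. Culture supernatant (1 mL) was precipitated overnight at 4 °C with TCA (10% final). Pellets were spun at 14,000 rpm for 30 min, acetone-washed, and dried. Proteins were resolved on 4–20% SDS-PAGE, Coomassie-stained, and imaged.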

[2] = tested on: Salmonella enterica subsp. enterica serovar Typhimurium; assay: Inhibition of SPI-1 T3SS in Salmonella typhimurium assessed as reduction in SPI-1 T3SS substrates by measuring FliD protein level at 5 to 100 uM after 4 hrs by Coomassie staining based SDS-PAGE method; how it was run: as §1
[3] = tested on: Salmonella enterica subsp. enterica serovar Typhimurium; assay: Inhibition of SPI-1 T3SS in Salmonella typhimurium assessed as reduction in SPI-1 T3SS substrates by measuring SipB protein level at 5 to 100 uM after 4 hrs by Coomassie staining based SDS-PAGE method; how it was run: as §1
[4] = tested on: Salmonella enterica subsp. enterica serovar Typhimurium; assay: Inhibition of SPI-1 T3SS in Salmonella typhimurium assessed as reduction in SPI-1 T3SS substrates by measuring SipC protein level at 5 to 100 uM after 4 hrs by Coomassie staining based SDS-PAGE method; how it was run: as §1
[5] = tested on: Salmonella enterica subsp. enterica serovar Typhimurium; assay: Inhibition of SPI-1 T3SS in Salmonella typhimurium assessed as reduction in SPI-1 T3SS substrates by measuring SipA protein level at 5 to 100 uM after 4 hrs by Coomassie staining based SDS-PAGE method; how it was run: as §1
[6] = tested on: Salmonella enterica subsp. enterica serovar Typhimurium; assay: Inhibition of SPI-1 T3SS in Salmonella typhimurium assessed as reduction in SPI-1 T3SS substrates by measuring FliC protein level at 5 to 100 uM after 4 hrs by Coomassie staining based SDS-PAGE method; how it was run: as §1
Salmonella typhimurium [7] = assay: Effect on SopE2-CPG2-HA fusion protein expression expressed in Salmonella typhimurium using Glu-CyFur as substrate at 0.39 to 100 uM after 4 hrs by fluorescence assay; format: ADME; details: salmonella enterica subsp. enterica serovar typhimurium
How it was run: (§2)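 SopE2-CPG2-HA reporter strain grown overnight at 37 °C in LB (10 g/L NaCl) with 50 μg/mL ampicillin, diluted 1:30, then grown 4 h with compound or DMSO/H2O control (<1% of volume). Bacterial lysates were examined for reporter level.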

Salmonella typhimurium [8] = assay: Effect on growth of Salmonella typhimurium at 100 uM; details: salmonella enterica subsp. enterica serovar typhimurium
Salmonella typhimurium [9] = assay: Effect on SopE2-CPG2-HA fusion protein expression expressed in Salmonella typhimurium at 0.39 to 100 uM after 4 hrs by Western blot method; format: ADME; details: salmonella enterica subsp. enterica serovar typhimurium; how it was run: as §2
[10] = Inhibition of SPI-1 T3SS in Salmonella typhimurium expressing SopE2-CPG2-HA fusion protein assessed as reduction in type 3 protein secretion using Glu-CyFur as substrate after 4 hrs by fluorescence assay; design: species or system Salmonella enterica subsp. enterica serovar Typhimurium
How it was run: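 Reporter strain was grown 4 h at 37 °C with compound after a 1:30 dilution, and OD600 was checked. Culture supernatant was mixed with 50 mM Tris, 0.1 mM ZnCl2, pH 7.4, 0.1% Brij-97 and 10 μM Glu-CyFur. Fluorescence (ex 563/em 610 nm) was read kinetically for 2 h. Inhibition came from the rate versus DMSO/H2O control, and IC50 from an exponential decay fit.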

HeLa [11] = assay: Inhibition of SPI-1 T3SS in Salmonella typhimurium infected in human HeLa cells assessed as reduction in bacterial invasion at 100 uM after 30 mins by immunofluorescence analysis; format: cell-based; details: Salmonella enterica subsp. enterica serovar Typhimurium
How it was run: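 HeLa cells on glass coverslips were infected and stained as for the flow protocol (MOI 10, 30 min, gentamicin chase, anti-Salmonella serum/AlexaFluor 488), with nuclei counterstained by TOPRO-3. Extracellular bacteria were imaged without permeabilisation or gentamicin.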

HeLa [12] = assay: Inhibition of SPI-1 T3SS in Salmonella typhimurium infected in human HeLa cells assessed as reduction in bacterial invasion at 100 uM after 30 mins by flow cytometry; format: cell-based; details: Salmonella enterica subsp. enterica serovar Typhimurium
How it was run: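 Strain IR715 was pre-grown 4 h in LB (1/33 dilution) with compound or DMSO, then added to HeLa cells (DMEM/10% FBS) at MOI 10 with compound. Plates were spun 5 min at 1000×g, infected 30 min at 37 °C, then given gentamicin 100 ug/mL for 30 min. Cells were fixed, saponin-permeabilised, stained with anti-Salmonella serum plus AlexaFluor 488 secondary, and 30,000 cells counted. Values normalised to DMSO; triplicate.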

[13] = tested on: Salmonella enterica subsp. enterica serovar Typhimurium; assay: Inhibition of SPI-1 T3SS in Salmonella typhimurium assessed as reduction in SPI-1 T3SS substrates by measuring FliC protein level at 100 uM after 4 hrs by Coomassie staining based SDS-PAGE method; how it was run: as §1
[14] = tested on: Salmonella enterica subsp. enterica serovar Typhimurium; assay: Inhibition of SPI-1 T3SS in Salmonella typhimurium assessed as reduction in SPI-1 T3SS substrates by measuring FliD protein level at 100 uM after 4 hrs by Coomassie staining based SDS-PAGE method; how it was run: as §1
[15] = tested on: Salmonella enterica subsp. enterica serovar Typhimurium; assay: Inhibition of SPI-1 T3SS in Salmonella typhimurium assessed as reduction in SPI-1 T3SS substrates by measuring SipB protein level at 100 uM after 4 hrs by Coomassie staining based SDS-PAGE method; how it was run: as §1
[16] = tested on: Salmonella enterica subsp. enterica serovar Typhimurium; assay: Inhibition of SPI-1 T3SS in Salmonella typhimurium assessed as reduction in SPI-1 T3SS substrates by measuring SipA protein level at 100 uM after 4 hrs by Coomassie staining based SDS-PAGE method; how it was run: as §1
[17] = tested on: Salmonella enterica subsp. enterica serovar Typhimurium; assay: Inhibition of SPI-1 T3SS in Salmonella typhimurium assessed as reduction in SPI-1 T3SS substrates by measuring SipC protein level at 100 uM after 4 hrs by Coomassie staining based SDS-PAGE method; how it was run: as §1
[18] = tested on: Salmonella enterica subsp. enterica serovar Typhimurium; assay: Inhibition of SPI-1 T3SS in Salmonella typhimurium assessed as reduction in SPI-1 T3SS substrates by measuring SopB protein level at 100 uM after 4 hrs by Coomassie staining based SDS-PAGE method; how it was run: as §1

Row | Structure (SMILES) | inhibition [1] | inhibition [2] | inhibition [3] | inhibition [4] | inhibition [5] | inhibition [6] | Activity (Salmonella typhimurium [7]) | Activity (Salmonella typhimurium [8]) | Activity (Salmonella typhimurium [9]) | IC50 [10] [nM] | inhibition (HeLa [11]) | inhibition (HeLa [12]) | inhibition [13] | inhibition [14] | inhibition [15] | inhibition [16] | inhibition [17] | inhibition [18]
1 | O=c1cc(-c2ccccc2)oc2cc(O)c(O)c(O)c12 | Active | Active | Active | Active | Active | Active |  |  |  |  |  |  |  |  |  |  |  | 
2 | O=C(O[C@@H]1Cc2c(O)cc(O)cc2O[C@@H]1c1cc(O)c(O)c(O)c1)c1cc(O)c(O)c(O)c1 [EPIGALOCATECHIN GALLATE] | Dose-dependent effect | Active | Dose-dependent effect | Dose-dependent effect | Dose-dependent effect | Active | Non-Toxic | Non-Toxic | Non-Toxic | 2150 | Active | Active |  |  |  |  |  | 
3 | O=c1cc(-c2ccccc2)oc2cc(O)cc(O)c12 |  |  |  |  |  |  |  |  |  |  |  |  | inactive | inactive | inactive | inactive | inactive | inactive
4 | O=C(N/N=C/c1cc(Br)cc(Br)c1O)c1ccc([N+](=O)[O-])cc1 | Active | Active | Active | Active | Active | Active |  |  |  |  |  |  |  |  |  |  |  | 
5 | O=C(O[C@@H]1Cc2c(O)cc(O)cc2O[C@@H]1c1ccc(O)c(O)c1)c1cc(O)c(O)c(O)c1 | Dose-dependent effect | Active | Dose-dependent effect | Dose-dependent effect | Dose-dependent effect | Active |  |  |  |  |  |  |  |  |  |  |  | 
